DAGLB inh = DAGLB lipase inhibitors, primary screen, biochemical, fluorescence, HTS. inhibition, % at 5.17 µM. HEK293T DAGLB membrane lysate, EnzChek fluorogenic substrate. AID 504411, 2011. actives 0.059% (n = 340,000). Diacylglycerol lipase-beta (Homo sapiens), Q8NCG7; in the data active = inhibition above about 34%
Target sequence (Q8NCG7 whole entry, looked up): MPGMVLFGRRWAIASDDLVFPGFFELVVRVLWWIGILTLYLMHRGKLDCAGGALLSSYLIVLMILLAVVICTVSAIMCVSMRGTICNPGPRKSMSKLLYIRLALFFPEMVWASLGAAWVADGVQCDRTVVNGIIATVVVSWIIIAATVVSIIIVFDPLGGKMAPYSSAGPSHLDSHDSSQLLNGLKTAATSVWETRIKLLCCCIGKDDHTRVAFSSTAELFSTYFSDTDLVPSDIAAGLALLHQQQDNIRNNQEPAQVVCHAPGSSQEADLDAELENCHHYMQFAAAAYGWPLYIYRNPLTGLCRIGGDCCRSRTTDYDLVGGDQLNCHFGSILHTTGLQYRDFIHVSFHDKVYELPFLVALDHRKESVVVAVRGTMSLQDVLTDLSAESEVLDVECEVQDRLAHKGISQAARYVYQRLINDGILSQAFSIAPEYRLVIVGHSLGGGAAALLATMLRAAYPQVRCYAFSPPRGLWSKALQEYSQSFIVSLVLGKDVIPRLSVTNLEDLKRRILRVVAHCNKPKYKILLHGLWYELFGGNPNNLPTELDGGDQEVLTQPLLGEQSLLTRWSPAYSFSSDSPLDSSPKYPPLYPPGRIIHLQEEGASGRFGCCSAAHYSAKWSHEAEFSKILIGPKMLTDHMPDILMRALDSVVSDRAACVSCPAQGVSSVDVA
HTRA1 inh = HTRA1 serine protease inhibitors, primary screen, biochemical, fluorescence polarization, HTS. Q92743. recombinant HTRA1, FP-rhodamine activity-based probe. inhibition, % at 5.96 µM. actives 0.5% (n = 340,000). AID 504803, 2011; in the data active = inhibition above about 36%
ABHD4 inh = ABHD4 inhibitors, primary screen, biochemical, fluorescence polarization, mouse. (Lyso)-N-acylphosphatidylethanolamine lipase (Mus musculus), Q8VD66. purified mABHD4, FP-Rh probe fluorescence polarization. inhibition, % at 8.92 µM. actives 0.54% (n = 370,000). AID 720543, 2013;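 active = inhibition exceeding the mean over every tested compound plus 3 SD, cut at about 30% in these data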
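Material: mouse ABHD4 enzyme, wild type; Benchmarks: S159A mutant high control, sample median low control; Buffer or medium: HEPES pH 7.0, NaCl, Pluronic buffer; Signal: fluorescence polarization; Read-out: percent inhibition of probe binding, normalized to plate controls; Timing: pre-incubation 45 min, probe exposure 60 min, at 25 °C; Dosing: 8.92 µM, single dose.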
SIAE primary = human SIAE inhibitors, primary screen, biochemical, fluorescence polarization, FP-Rh probe, 1536-well HTS. Sialate O-acetylesterase (Homo sapiens), Q9HAT2. SIAE FP-Rh probe binding. inhibition, % at 9.66 µM. actives 0.69% (n = 370,000);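 active = inhibition above a cutoff: mean of compounds within the control limits plus 3 SD of those, cut at about 17% in these data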
TCR-CD3 inh = inhibitors of human TCR-CD3 interaction, primary screen, biochemical, fluorescence, TAMRA-labeled TCR probe. T-cell receptor (TCR). inhibition, % at 9.4 µM. actives 0.37% (n = 360,000);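 also: recombinant mutant TCR 2C K166C tagged with TAMRA read by polarization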
BSA TAMRA ctr = compounds interfering with TAMRA-BSA probe, counter-screen for TCR-CD3 interaction inhibitor project, biochemical, fluorescence, TAMRA-labeled BSA; inhibition, % at 9.4 µM; actives 10% (n = 1,200); shares compounds with TCR-CD3 inh; TAMRA-labeled BSA probe fluorescence counterscreen; in the data active = inhibition above about 23%
TCR-CD3 inh conf = TCR-CD3 interaction inhibitors, retest, confirmation, biochemical, fluorescence, TAMRA-labeled TCR probe | shares compounds with TCR-CD3 inh | actives 48% (n = 1,200) | AID 652036, 2013 | inhibition, % at 9.4 µM | TAMRA-labeled TCR probe fluorescence binding assay
Of the large screens only hits and unclear results are named; the others gave an inactive call (follow-up assays come after a bar, where shown). In the library only some 1.6% were active in any assay of this set; here they are far more common. Rule as the data show it, unless noted: active = inhibition above about 19%; inactive = the rest.

Cc1nnc(NC(=O)c2cc(-c3ccco3)nc3ccccc23)s1	TCR-CD3 inh 19 | BSA TAMRA ctr inactive | TCR-CD3 inh conf 20
COC(=O)[C@]12CCCCC=C1N(Cc1ccc(OC)cc1)C(=O)[C@@H]2CC(=O)N1CCN(C(=O)c2ccco2)CC1	none (no result: DAGLB inh, HTRA1 inh, TCR-CD3 inh)
O=C(c1ccc2nc(-c3ccco3)c(-c3ccco3)nc2c1)N1CCN(c2ncccn2)CC1	ABHD4 inh 33, SIAE primary 35, TCR-CD3 inh 29 | BSA TAMRA ctr inactive | TCR-CD3 inh conf 25
Cn1c(/C=C/c2ccccc2)nc2ccccc2c1=O	none
Cc1cc(C)nc(NC(=S)N2CCN(c3ncc(C(F)(F)F)cc3Cl)CC2)c1	none (no result: DAGLB inh, HTRA1 inh, TCR-CD3 inh)
S=C(N/N=C/c1ccc2ncccc2c1)Nc1cccnc1	none
Cc1ncc(CO)c2c1Oc1nc(-c3ccccc3)nc(SCC(=O)Nc3cccc(O)c3)c1C2	TCR-CD3 inh 21 | BSA TAMRA ctr inactive | TCR-CD3 inh conf inactive
CCC(=O)Nc1ccc2nc3c(=O)[nH]c(=S)[nH]c3nc2c1	TCR-CD3 inh 29 | BSA TAMRA ctr inactive | TCR-CD3 inh conf 28
Cc1ccc(-c2cc(C(=O)Nc3ccc(S(=O)(=O)Nc4onc(C)c4C)cc3)[nH]n2)c(O)c1	TCR-CD3 inh 32 | BSA TAMRA ctr inactive | TCR-CD3 inh conf 20
CCCOc1ccc(N2C(=O)CC(N(O)c3ccccc3)C2=O)cc1 (stereo not drawn)	none
CCOc1ccc(NC(=S)NS(=O)(=O)c2cc(Br)ccc2OCC)cc1	none (no result: DAGLB inh, HTRA1 inh)
O=C(CCN1C(=O)/C(=C/c2ccc(Cl)cc2)SC1=S)NCCCn1ccnc1	TCR-CD3 inh 23 | BSA TAMRA ctr inactive | TCR-CD3 inh conf 20
O=C(OCc1ccccc1)c1ccc(Br)o1	TCR-CD3 inh 48 | BSA TAMRA ctr inactive | TCR-CD3 inh conf inactive
Cc1cc2nc3c(=O)[nH]c(=O)[nH]c3nc2c([N+](=O)[O-])c1N	TCR-CD3 inh 24 | BSA TAMRA ctr 85 | TCR-CD3 inh conf 103
O=C(N/N=C/c1cc([N+](=O)[O-])ccc1O)c1c[nH]c2ccccc12	TCR-CD3 inh 21 | BSA TAMRA ctr inactive | TCR-CD3 inh conf inactive
O=S(=O)(N1CCCCC1)n1nnc2cc3ccccc3cc21	none (no result: DAGLB inh, HTRA1 inh)
C/C(=N\NC(=O)c1cccc(F)c1)c1ccc(NC(=O)Cc2ccccc2)cc1	none
CCN(CC)S(=O)(=O)c1ccc(NC(=O)C2c3ccccc3Oc3ccccc32)cc1	TCR-CD3 inh 45 | BSA TAMRA ctr inactive | TCR-CD3 inh conf inactive
COc1ccccc1/C=C1\SC(=S)N(CCC(=O)NNC(=O)c2ccccc2OC)C1=O	TCR-CD3 inh 28 | BSA TAMRA ctr inactive | TCR-CD3 inh conf inactive
O=C(CCC(=O)c1cccs1)NNC(=O)c1ccccc1O	TCR-CD3 inh 48 | BSA TAMRA ctr inactive | TCR-CD3 inh conf 28
O=C(Nc1cccc(S(=O)(=O)NC2=NCCC2)c1)c1cc(-c2ccco2)nc2ccccc12	TCR-CD3 inh 23 | BSA TAMRA ctr inactive | TCR-CD3 inh conf 32
CC(=O)Nc1cc(-c2ccc(N3CCN(C)CC3)cc2)cn2c(-c3cccc(C(C)=O)c3)cnc12	none (no result: DAGLB inh, HTRA1 inh)
Cc1nn2c(-c3cccc(NC(=O)c4ccco4)c3)nnc2c2ccccc12	TCR-CD3 inh 20 | BSA TAMRA ctr inactive | TCR-CD3 inh conf inactive
O=C(CNC(=O)/C=C/c1ccco1)N=Nc1c(O)[nH]c2ccccc12	TCR-CD3 inh 29 | BSA TAMRA ctr inactive | TCR-CD3 inh conf 43
Cn1c(SCC(=O)N/N=C/c2cc([N+](=O)[O-])ccc2O)nnc1-c1ccccc1	TCR-CD3 inh 21 | BSA TAMRA ctr inactive | TCR-CD3 inh conf inactive
COc1ccc(/C=N/N2C(=O)CSC2=S)cc1	none
O=C(NC(C(=O)N/N=C/c1cc([N+](=O)[O-])ccc1O)c1n[nH]c(=O)c2ccccc12)c1ccccc1 (stereo not drawn)	TCR-CD3 inh 29 | BSA TAMRA ctr inactive | TCR-CD3 inh conf 38
O=C(N/N=C/c1ccc(F)cc1)c1cc(-c2ccco2)nc2ccccc12	TCR-CD3 inh 30 | BSA TAMRA ctr inactive | TCR-CD3 inh conf 23
Cc1[nH][nH]c(=O)c1N=Nc1ccccc1Cl	none
Cc1cccc(-n2c(O)c(C=Nc3cc(O)ccc3C)c3ccccc3c2=O)n1	TCR-CD3 inh 37 | BSA TAMRA ctr inactive | TCR-CD3 inh conf inactive
CC(C)[C@H](N)C(=O)N[C@H](C(=O)N1CCC2CCN(S(=O)(=O)c3ccccc3)CC21)C(C)C (stereo partly drawn)	none (no result: DAGLB inh, HTRA1 inh, TCR-CD3 inh)
Nc1[nH]c(C(=O)c2ccccc2)c(-c2ccc(Br)cc2)c1C(=O)NCCc1c[nH]c2ccccc12	none (no result: DAGLB inh, HTRA1 inh)
COc1ccccc1C(=O)NNC(=S)NC(=O)c1cc(OC)c(OC)c(OC)c1	TCR-CD3 inh 19 | BSA TAMRA ctr inactive | TCR-CD3 inh conf inactive
COc1ccc(OC)c(NC(=O)CCN2C(=O)c3cccc([N+](=O)[O-])c3C2=O)c1	none
COc1cccc(-c2nnc(-c3ccc4ccccc4c3)o2)c1	none
O=C1NCCN(CC2CCN(CCc3ccccc3)CC2)C1=O	none
CCOC(=O)c1c(C)[nH]c(C(=O)N/N=C/c2cc([N+](=O)[O-])ccc2O)c1C	TCR-CD3 inh 21 | BSA TAMRA ctr inactive | TCR-CD3 inh conf 41
CC(=O)NNC(=S)NC(=O)c1ccc(C)cc1	TCR-CD3 inh 23 | BSA TAMRA ctr inactive | TCR-CD3 inh conf 20
CC(=O)c1ccc(NC(=O)CN2C(=O)/C(=C/C(C)=C/c3ccccc3)SC2=S)cc1	TCR-CD3 inh 24 | BSA TAMRA ctr inactive | TCR-CD3 inh conf 49
C=CCNc1nc(NCCOC)c2sc(-c3ccccc3)cc2n1	none (no result: DAGLB inh, HTRA1 inh)
CCCN(CCC)CCN1CCN(C(=O)[C@H](CCc2ccccc2)NC(=O)[C@H]2O[C@@H](n3cnc4c(N)ncnc43)[C@H](O)[C@@H]2O)CC1	none (no result: DAGLB inh, HTRA1 inh)
O=C(CCc1ccccc1)N[C@H]1[C@@H](OC(=O)c2ccc([N+](=O)[O-])cc2)CCC[C@]12C(=O)N(Cc1ccccc1)c1ccccc12	none (no result: DAGLB inh, HTRA1 inh, TCR-CD3 inh)
Cc1ncc(CO)c(/C=N/NC(=O)c2cc3c(s2)CCCC3)c1O	TCR-CD3 inh 38 | BSA TAMRA ctr inactive | TCR-CD3 inh conf 27
